Assay outcomes from PubChem BioAssay.
SKKanGAS inh: S. pyogenes SKKanGAS growth inhibitors in kanamycin, primary screen, streptokinase expression inhibitor project, SKKanGAS strain, BacTiter-Glo luminescence; 6 h; inhibition, % at 7.5 µM; 300,000 tested, 1.3% active;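 active = mean replicate score, as percent of positive control median, at least 50; inconclusive = mean below 50 but one replicate at or above 50; inactive = mean and every replicate below 50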;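 note: strain carries kanamycin resistance gene driven by streptokinase promoter and grows in 40 µg/ml kanamycin; loss of luminescence reflects streptokinase promoter inhibition or plain growth inhibition; 0% = median of DMSO wells and 100% = positive control at its reference dose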
CHOP UPR activ: activators of apoptotic CHOP UPR arm, primary screen, cell-based, CHO-CHOP luciferase reporter, luminescence, uHTS; AID 449763, 2010; activation, % at 10 µM; 330,000 tested, 0.34% active; UPR activation; percent of tunicamycin response over DMSO baseline;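 active = at 10 µM dose, activation of 40% or more, normalized to positive control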;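 note: 100% = tunicamycin at 10 µg/mL and 0% = DMSO alone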
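System: CHO-CHOP luciferase reporter cell line | Buffer or medium: F12 medium containing 10% fetal bovine serum | Doses: One dose, 10 µM in 0.5% DMSO | Times: 6 h compound exposure at 37 °C after overnight seeding | Signal: Luciferase luminescence | Read-out: % activation vs tunicamycin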
UPR XBP1 act: activators of adaptive XBP1 UPR arm, primary screen, cell-based, CHO-XBP1 luciferase reporter, luminescence, uHTS; IRE1-XBP1 UPR activation; percent of tunicamycin response, DMSO as zero; activation, % at 20 µM; 330,000 tested, 0.33% active; AID 463104, 2010;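 active = versus positive control, 20 µM dose yields 30% or more activation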;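 note: 100% = tunicamycin at 10 µg/mL and 0% = DMSO only wells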
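incubation = overnight seeding at 37 °C, 6 h compound treatment at 37 °C | assay system = CHO-XBP1 cells stably carrying IRE1-XBP1-driven luciferase reporter | input = 1000 cells per well | detection = luciferase luminescence | dosing = single point, 20 µM final compound, 1% DMSO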
Mdm2-MdmX inh: inhibitors of human Mdm2-MdmX association, primary screen, cell-based, luminescence, split luciferase, SaOS-2, uHTS. 330,000 tested, 3% active. Protein Mdm4 (Homo sapiens) + E3 ubiquitin-protein ligase Mdm2 (Homo sapiens), …. AID 485346, 2010. SaOS-2 split-luciferase Mdm2/MdmX complementation. inhibition, % at 8 µM;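 active = inhibition of at least 50% at 8 µM in the primary screen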
CSC inhib: cancer stem cell viability inhibitors, primary screen, luminescence; inhibition, % at 7.5 µM; cancer stem cell-like cells viability; 300,000 tested, 1.1% active; AID 2717, 2010; in the data active = inhibition above about 75%; inconclusive = no clear call, values can overlap the other calls; tested in HMLE shEcad cells
Beta cell apopt: inhibitors of cytokine-induced beta cell apoptosis, primary screen, luminescence; INS-1E cytokine-induced death, ATP luminescence, 48 h; percent of positive-control rescue, neutral wells zero; protection from apoptosis, % (concentration not given with the values); 300,000 tested, 0.8% active; AID 435005, 2010;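 active = Every replicate reaches about 75%, or at least half do and their mean reaches it too, limit read from the data; inconclusive = At least half of replicates reach the limit but their mean does not; inactive = Under half of replicates reach the limit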;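 note: 0% = cytokine-treated negative control wells and 100% = positive control rescue; higher means more ATP so stronger rescue from cytokine killing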
Mdm2-MdmX conf: Mdm2-MdmX complex disruptors, retested hits, confirmation, luminescence, single concentration | shares compounds with Mdm2-MdmX inh | Mdm2-MdmX binding, luminescent assay | inhibition, % at 8 µM | 10,000 tested, 55% active | AID 489028, 2010; in the data active = inhibition above about 40%
Full FLuc ctr: full-length luciferase signal inhibition, confirmation, counter-screen for Mdm2/MdmX interaction inhibitor project, cell-based, single concentration, SaOS-2 | shares compounds with Mdm2-MdmX inh | SaOS-2 full-length luciferase counterscreen, luminescence | inhibition, % at 8 µM | 6,200 tested, 77% active;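 active = mean inhibition at 8 µM reaching about 37%, which flags the compound as non-specific, limit read from the data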;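 note: p53-null SaOS-2 cells with luciferase driven by a doxycycline-inducible promoter; compound on cells about two nights before reading with doxycycline added after day one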
Numbers without * were called inactive. Most compounds without a hit are left out; they make up all but 4.8% or so of the library.

For COc1ccc(NC(=O)CN(C)C(=O)c2ccc(S(=O)(=O)Nc3ccccc3C)cc2)cc1 the results were CHOP UPR activ 2, UPR XBP1 act -5 and Mdm2-MdmX inh 8.
Screening CCOC(=O)C1CCN(S(=O)(=O)c2c(Cl)ccc3nonc23)CC1 returned SKKanGAS inh -10, CHOP UPR activ 16, UPR XBP1 act -7, Mdm2-MdmX inh 100*, CSC inhib 2, Beta cell apopt 48, Mdm2-MdmX conf 98* and Full FLuc ctr 1.
For CCC(=O)N/N=C/c1ccc(-c2ccc([N+](=O)[O-])cc2)o1 the results were SKKanGAS inh -2, CHOP UPR activ 4, UPR XBP1 act 2, Mdm2-MdmX inh 4 and CSC inhib 4.
Screening COc1ccc(NC(=O)C2CCCN(C(=O)c3ccc(Cl)cc3)C2)cc1S(=O)(=O)N(C)C (stereo not drawn) returned CHOP UPR activ 0, UPR XBP1 act 0, Mdm2-MdmX inh 4 and Beta cell apopt 1.
COc1ccc(-c2c(-c3cc(OC)cc(OC)c3)n(C)c3ccc(-c4ccc(OC)nc4)cc23)cc1 was read as CHOP UPR activ 0, UPR XBP1 act -1, Mdm2-MdmX inh 39, CSC inhib 21 and Beta cell apopt 5.
For CN1C(=O)CC(c2ccco2)Sc2ccccc21 (stereo not drawn) the results were SKKanGAS inh -1, CHOP UPR activ 2, UPR XBP1 act 4, Mdm2-MdmX inh 29, CSC inhib -4 and Beta cell apopt -2.
COC(=O)c1c(-c2ccccc2)csc1NC(=O)c1c(-c2ccccc2)noc1C was read as SKKanGAS inh 4, CHOP UPR activ 1, UPR XBP1 act 2, Mdm2-MdmX inh 97*, CSC inhib 46, Beta cell apopt 5, Mdm2-MdmX conf 95* and Full FLuc ctr 53*.
For Cc1cc([N+](=O)[O-])nn1CC(=O)N/N=C/c1ccccc1Br the results were SKKanGAS inh -2, CHOP UPR activ 2, UPR XBP1 act 0, Mdm2-MdmX inh -6, CSC inhib -10 and Beta cell apopt -1.
Screening COc1ccc(CCNC(=O)C(C)SCc2ccccc2)cc1 (stereo not drawn) returned SKKanGAS inh -2, CHOP UPR activ 1, UPR XBP1 act -3, Mdm2-MdmX inh 0, CSC inhib -4 and Beta cell apopt 4.
Cc1nn2c(N3CCN(C4CCCC4)CC3)cc(C(C)(C)C)nc2c1-c1ccccc1 was read as SKKanGAS inh 10, CHOP UPR activ -1, UPR XBP1 act 2, Mdm2-MdmX inh 5, CSC inhib 22 and Beta cell apopt -8.
Screening COc1cccc2c1C(CO)N1C(C#N)C3CC(C(=O)O)C(C1C2)N3C (stereo not drawn) returned CHOP UPR activ -3, UPR XBP1 act -4, Mdm2-MdmX inh 100*, CSC inhib 21, Beta cell apopt 2, Mdm2-MdmX conf 100* and Full FLuc ctr 52*.
CC(=O)OCC(=O)C1=CCC2C3CCC4=CC(=O)C=CC4(C)C3(F)C(OC(C)=O)CC12C (stereo not drawn) was read as SKKanGAS inh -1, CHOP UPR activ 1, UPR XBP1 act -3, Mdm2-MdmX inh 78*, CSC inhib -9, Beta cell apopt -29, Mdm2-MdmX conf 49* and Full FLuc ctr 46*.
For CC(NC(=O)COc1ccc(S(=O)(=O)N2CCOCC2)cc1)c1ccccc1 (stereo not drawn) the results were CHOP UPR activ 0, UPR XBP1 act 0, Mdm2-MdmX inh 8 and Beta cell apopt -6.
`CCc1ccc(NC(=O)Cn2c(=O)c3cccn3c3ccccc32)cc1` gave SKKanGAS inh 0, CHOP UPR activ 1, UPR XBP1 act 3, Mdm2-MdmX inh 66*, CSC inhib 20, Beta cell apopt 20, Mdm2-MdmX conf 61* and Full FLuc ctr 55*.
For O=C1NC(Cc2ccc(O)cc2)c2nc3ccc(Br)cc3c(=O)n2-c2ccc(Cl)cc21 (stereo not drawn) the results were CHOP UPR activ -2, UPR XBP1 act 2, Mdm2-MdmX inh -6, CSC inhib 12 and Beta cell apopt 6.
COc1ccc(/C=C2/SC(=S)N(CCCC(=O)Nc3ccc(O)cc3)C2=O)cc1 was read as SKKanGAS inh 7, CHOP UPR activ -6, UPR XBP1 act -3, Mdm2-MdmX inh 88*, CSC inhib 32, Beta cell apopt -13, Mdm2-MdmX conf 90* and Full FLuc ctr 56*.
For COc1ccc(-c2cc3c(=O)n(CC(=O)Nc4cccc(Cl)c4)nc(C)n3n2)cc1 the results were SKKanGAS inh 3, CHOP UPR activ 8, UPR XBP1 act 3, Mdm2-MdmX inh 26 and CSC inhib -8.
Screening N/C(=N\c1nc2ccccc2o1)NC(=O)c1cccc(Br)c1 returned SKKanGAS inh 2, CHOP UPR activ 6, UPR XBP1 act 7, Mdm2-MdmX inh 59*, CSC inhib 1, Beta cell apopt 10 and Mdm2-MdmX conf 13.
`CCc1nnc(NC(=O)C2CCN(c3ncnc4sc(C)c(C)c34)CC2)s1` gave CHOP UPR activ -1, UPR XBP1 act -5, Mdm2-MdmX inh 53*, CSC inhib -3, Beta cell apopt -11, Mdm2-MdmX conf 53* and Full FLuc ctr 81*.
For COc1ccc(Nc2nc(N)c([N+](=O)[O-])c(N3CCCC3)n2)cc1 the results were SKKanGAS inh -7, CHOP UPR activ 1, UPR XBP1 act 9, Mdm2-MdmX inh 25, CSC inhib 22 and Beta cell apopt -1.
For O=C(N/N=C/c1cc2c(cc1Cl)OCO2)c1cccc(Br)c1 the results were SKKanGAS inh -1, CHOP UPR activ 6, UPR XBP1 act -4, Mdm2-MdmX inh 22, CSC inhib -5 and Beta cell apopt 1.
Screening Cc1cc(Nc2ccccc2)n(-c2nc3ccccc3[nH]2)n1 returned SKKanGAS inh 114*, CHOP UPR activ -1, UPR XBP1 act 1, Mdm2-MdmX inh 53*, CSC inhib -16, Beta cell apopt 31 and Mdm2-MdmX conf 18.
